Assay results published in ChEMBL document CHEMBL4689842, “EUbOPEN Chemogenomics Library wave 1” (2021).

System: Fibroblast
Experiment: Multiplex assay against human fibroblast
Format: toxicity, cell-based
Procedure, shortened: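 Live cells were stained at seeding with Hoechst33342, BioTracker Green Microtubule Cytoskeleton Dye, MitoTracker Red and Annexin V Alexa Fluor 680, then imaged on a CQ1 microscope at 37°C and 5% CO2 after compound addition. CellPathfinder machine-learning gating split cells into Hoechst high-intensity objects or normal cells. Normal cells were split into healthy, pyknosed or fragmented nuclei, and pyknosed cells into mitotic or apoptotic. Tubulin, mitochondrial-mass and membrane-permeability phenotypes are per cents of healthy-nucleus cells.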

[1] = 12 h, 1 µM, compound concentration 1 uM, replicate 1
[2] = 12 h, 1 µM, compound concentration 1 uM, replicate 2
[3] = 12 h, 10 µM, compound concentration 10 uM, replicate 1
[4] = 12 h, 10 µM, compound concentration 10 uM, replicate 2
[5] = 24 h, 1 µM, compound concentration 1 uM, replicate 1
[6] = 24 h, 1 µM, compound concentration 1 uM, replicate 2
[7] = 24 h, 10 µM, compound concentration 10 uM, replicate 1
[8] = 24 h, 10 µM, compound concentration 10 uM, replicate 2
[9] = 48 h, 1 µM, compound concentration 1 uM, replicate 1
[10] = 48 h, 1 µM, compound concentration 1 uM, replicate 2
[11] = 48 h, 10 µM, compound concentration 10 uM, replicate 1
[12] = 48 h, 10 µM, compound concentration 10 uM, replicate 2

Cc1nc(-c2ccc(-c3ccc(C(=O)N4CCc5cc6c(cc54)C4(CCN(C)CC4)CO6)cc3)c(C)c2)no1 [SB-224289]
Population Apoptotic (%) [1]: 66%
Population Fragmented Nuclei (%) [1]: 35%
Population Healthy Nuclei (%) [1]: 33%
Population Hoechst High Intensity Objects (%) [1]: 7%
Population Membrane Permeable-Phenotype (%) [1]: 18%
Population Mitochondria Different-Phenotype (%) [1]: 25%
Population Mitotic Cells (%) [1]: 33%
Population Normal (%) [1]: 92%
Population Pyknosed Nuclei (%) [1]: 31%
Population Tubulin-Different-Phenotype (%) [1]: 75%
Total Cell Count [1]: 188
Population Apoptotic (%) [2]: 28%
Population Fragmented Nuclei (%) [2]: 4%
Population Healthy Nuclei (%) [2]: 81%
Population Hoechst High Intensity Objects (%) [2]: 12%
Population Membrane Permeable-Phenotype (%) [2]: 10%
Population Mitochondria Different-Phenotype (%) [2]: 42%
Population Mitotic Cells (%) [2]: 71%
Population Normal (%) [2]: 87%
Population Pyknosed Nuclei (%) [2]: 14%
Population Tubulin-Different-Phenotype (%) [2]: 37%
Total Cell Count [2]: 65
Population Apoptotic (%) [3]: 71%
Population Fragmented Nuclei (%) [3]: 34%
Population Healthy Nuclei (%) [3]: 40%
Population Hoechst High Intensity Objects (%) [3]: 15%
Population Membrane Permeable-Phenotype (%) [3]: 5%
Population Mitochondria Different-Phenotype (%) [3]: 62%
Population Mitotic Cells (%) [3]: 28%
Population Normal (%) [3]: 84%
Population Pyknosed Nuclei (%) [3]: 24%
Population Tubulin-Different-Phenotype (%) [3]: 89%
Total Cell Count [3]: 213
Population Apoptotic (%) [4]: 63%
Population Fragmented Nuclei (%) [4]: 7%
Population Healthy Nuclei (%) [4]: 77%
Population Hoechst High Intensity Objects (%) [4]: 11%
Population Membrane Permeable-Phenotype (%) [4]: 54%
Population Mitochondria Different-Phenotype (%) [4]: 100%
Population Mitotic Cells (%) [4]: 36%
Population Normal (%) [4]: 88%
Population Pyknosed Nuclei (%) [4]: 15%
Population Tubulin-Different-Phenotype (%) [4]: 100%
Total Cell Count [4]: 56
Population Apoptotic (%) [5]: 65%
Population Fragmented Nuclei (%) [5]: 32%
Population Healthy Nuclei (%) [5]: 41%
Population Hoechst High Intensity Objects (%) [5]: 14%
Population Membrane Permeable-Phenotype (%) [5]: 20%
Population Mitochondria Different-Phenotype (%) [5]: 27%
Population Mitotic Cells (%) [5]: 34%
Population Normal (%) [5]: 85%
Population Pyknosed Nuclei (%) [5]: 25%
Population Tubulin-Different-Phenotype (%) [5]: 79%
Total Cell Count [5]: 202
Population Apoptotic (%) [6]: 0%
Population Fragmented Nuclei (%) [6]: 15%
Population Healthy Nuclei (%) [6]: 77%
Population Hoechst High Intensity Objects (%) [6]: 9%
Population Membrane Permeable-Phenotype (%) [6]: 6%
Population Mitochondria Different-Phenotype (%) [6]: 38%
Population Mitotic Cells (%) [6]: 100%
Population Normal (%) [6]: 90%
Population Pyknosed Nuclei (%) [6]: 7%
Population Tubulin-Different-Phenotype (%) [6]: 22%
Total Cell Count [6]: 73
Population Apoptotic (%) [7]: 78%
Population Fragmented Nuclei (%) [7]: 35%
Population Healthy Nuclei (%) [7]: 25%
Population Hoechst High Intensity Objects (%) [7]: 17%
Population Membrane Permeable-Phenotype (%) [7]: 2%
Population Mitochondria Different-Phenotype (%) [7]: 61%
Population Mitotic Cells (%) [7]: 21%
Population Normal (%) [7]: 82%
Population Pyknosed Nuclei (%) [7]: 38%
Population Tubulin-Different-Phenotype (%) [7]: 66%
Total Cell Count [7]: 186
Population Apoptotic (%) [8]: 76%
Population Fragmented Nuclei (%) [8]: 16%
Population Healthy Nuclei (%) [8]: 56%
Population Hoechst High Intensity Objects (%) [8]: 11%
Population Membrane Permeable-Phenotype (%) [8]: 86%
Population Mitochondria Different-Phenotype (%) [8]: 100%
Population Mitotic Cells (%) [8]: 23%
Population Normal (%) [8]: 88%
Population Pyknosed Nuclei (%) [8]: 26%
Population Tubulin-Different-Phenotype (%) [8]: 100%
Total Cell Count [8]: 63
Population Apoptotic (%) [9]: 68%
Population Fragmented Nuclei (%) [9]: 44%
Population Healthy Nuclei (%) [9]: 46%
Population Hoechst High Intensity Objects (%) [9]: 21%
Population Membrane Permeable-Phenotype (%) [9]: 8%
Population Mitochondria Different-Phenotype (%) [9]: 6%
Population Mitotic Cells (%) [9]: 31%
Population Normal (%) [9]: 78%
Population Pyknosed Nuclei (%) [9]: 8%
Population Tubulin-Different-Phenotype (%) [9]: 50%
Total Cell Count [9]: 277
Population Apoptotic (%) [10]: 0%
Population Fragmented Nuclei (%) [10]: 48%
Population Healthy Nuclei (%) [10]: 50%
Population Hoechst High Intensity Objects (%) [10]: 27%
Population Membrane Permeable-Phenotype (%) [10]: 12%
Population Mitochondria Different-Phenotype (%) [10]: 3%
Population Mitotic Cells (%) [10]: 100%
Population Normal (%) [10]: 72%
Population Pyknosed Nuclei (%) [10]: 0%
Population Tubulin-Different-Phenotype (%) [10]: 56%
Total Cell Count [10]: 169
Population Apoptotic (%) [11]: 90%
Population Fragmented Nuclei (%) [11]: 46%
Population Healthy Nuclei (%) [11]: 21%
Population Hoechst High Intensity Objects (%) [11]: 33%
Population Membrane Permeable-Phenotype (%) [11]: 30%
Population Mitochondria Different-Phenotype (%) [11]: 50%
Population Mitotic Cells (%) [11]: 10%
Population Normal (%) [11]: 66%
Population Pyknosed Nuclei (%) [11]: 31%
Population Tubulin-Different-Phenotype (%) [11]: 85%
Total Cell Count [11]: 142
Population Apoptotic (%) [12]: 100%
Population Fragmented Nuclei (%) [12]: 47%
Population Healthy Nuclei (%) [12]: 15%
Population Hoechst High Intensity Objects (%) [12]: 29%
Population Membrane Permeable-Phenotype (%) [12]: 14%
Population Mitochondria Different-Phenotype (%) [12]: 85%
Population Mitotic Cells (%) [12]: 0%
Population Normal (%) [12]: 70%
Population Pyknosed Nuclei (%) [12]: 36%
Population Tubulin-Different-Phenotype (%) [12]: 71%
Total Cell Count [12]: 127
